Changes are numbered by the printed parent chain.
What was measured:
Details in all cases: stereoisomer not certain
OR6K3 = tested on: T1, OR6K3
T1 sequence (whole entry): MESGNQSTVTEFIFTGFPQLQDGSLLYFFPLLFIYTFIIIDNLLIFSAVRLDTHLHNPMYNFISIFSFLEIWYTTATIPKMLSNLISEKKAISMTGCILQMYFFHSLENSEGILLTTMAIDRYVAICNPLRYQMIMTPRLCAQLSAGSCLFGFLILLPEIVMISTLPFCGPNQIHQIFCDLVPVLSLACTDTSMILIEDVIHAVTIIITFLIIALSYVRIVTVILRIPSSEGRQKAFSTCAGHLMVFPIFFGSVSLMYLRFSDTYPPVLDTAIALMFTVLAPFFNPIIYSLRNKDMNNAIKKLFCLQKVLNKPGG
Procedure, shortened: (§1)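 Assay methods differ from source to source, frequently being transient luciferase assays in mammalian cell lines. For each receptor–molecule pair, the label responsive (active) applies when the original authors judged the measured signal statistically different from baseline, and non-responsive (inactive) applies otherwise.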

OR6K6 (Homo sapiens) = target: T2, OR6K6 (Homo sapiens) (UniProt Q8NGW6)
T2 sequence (whole entry): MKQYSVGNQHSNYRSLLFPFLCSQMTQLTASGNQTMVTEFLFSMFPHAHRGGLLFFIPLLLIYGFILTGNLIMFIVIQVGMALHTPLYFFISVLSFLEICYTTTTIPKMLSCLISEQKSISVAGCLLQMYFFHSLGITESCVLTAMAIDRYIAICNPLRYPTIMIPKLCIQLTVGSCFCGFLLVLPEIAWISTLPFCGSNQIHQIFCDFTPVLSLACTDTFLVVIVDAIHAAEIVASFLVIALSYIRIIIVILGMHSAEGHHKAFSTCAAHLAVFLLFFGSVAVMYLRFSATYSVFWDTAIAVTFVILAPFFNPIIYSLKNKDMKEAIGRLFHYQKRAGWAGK
Procedure, shortened: as §1

OR6M1 (Homo sapiens) = target: T3, OR6M1 (Homo sapiens) (UniProt Q8NGM8)
T3 sequence (whole entry): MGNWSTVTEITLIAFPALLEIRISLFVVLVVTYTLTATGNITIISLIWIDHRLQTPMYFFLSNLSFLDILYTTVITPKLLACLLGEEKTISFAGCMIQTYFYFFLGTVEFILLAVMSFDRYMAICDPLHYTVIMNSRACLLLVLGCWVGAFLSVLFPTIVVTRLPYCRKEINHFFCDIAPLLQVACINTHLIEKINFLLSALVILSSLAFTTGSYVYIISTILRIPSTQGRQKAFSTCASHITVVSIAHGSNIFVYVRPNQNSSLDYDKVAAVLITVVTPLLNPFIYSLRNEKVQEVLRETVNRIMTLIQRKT
Procedure, shortened: as §1

OR6M1 R224C = tested on: T4, OR6M1 R224C
T4 sequence (whole entry): T3 sequence (whole entry) with R224C
Procedure, shortened: as §1

OR6M1 T276K = tested on: T5, OR6M1 T276K
T5 sequence (whole entry): T3 sequence (whole entry) with T276K
Procedure, shortened: as §1

OR6N1 (Homo sapiens) = target: T6, OR6N1 (Homo sapiens) (UniProt Q8NGY5)
T6 sequence (whole entry): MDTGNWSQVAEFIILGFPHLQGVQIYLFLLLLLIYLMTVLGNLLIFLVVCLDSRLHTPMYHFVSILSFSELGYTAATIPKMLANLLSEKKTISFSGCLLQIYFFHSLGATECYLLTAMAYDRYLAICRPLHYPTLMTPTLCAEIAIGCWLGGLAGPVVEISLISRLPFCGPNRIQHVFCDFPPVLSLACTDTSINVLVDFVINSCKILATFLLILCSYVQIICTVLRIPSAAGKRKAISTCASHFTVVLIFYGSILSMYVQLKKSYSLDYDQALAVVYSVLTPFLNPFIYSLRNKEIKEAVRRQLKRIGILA
Procedure, shortened: as §1

OR6N2 (Homo sapiens) = target: T7, OR6N2 (Homo sapiens) (UniProt Q8NGY6)
T7 sequence (whole entry): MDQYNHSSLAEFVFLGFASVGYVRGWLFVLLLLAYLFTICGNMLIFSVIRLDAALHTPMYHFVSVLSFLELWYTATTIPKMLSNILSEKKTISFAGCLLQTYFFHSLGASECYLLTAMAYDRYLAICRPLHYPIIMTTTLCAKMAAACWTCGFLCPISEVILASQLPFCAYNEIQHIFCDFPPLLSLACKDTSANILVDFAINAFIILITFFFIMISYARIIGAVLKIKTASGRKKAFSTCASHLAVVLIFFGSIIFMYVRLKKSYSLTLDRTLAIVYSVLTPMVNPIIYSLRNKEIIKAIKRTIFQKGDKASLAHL
Procedure, shortened: as §1

OR6P1 (Homo sapiens) = target: T8, OR6P1 (Homo sapiens) (UniProt Q8NGX9)
T8 sequence (whole entry): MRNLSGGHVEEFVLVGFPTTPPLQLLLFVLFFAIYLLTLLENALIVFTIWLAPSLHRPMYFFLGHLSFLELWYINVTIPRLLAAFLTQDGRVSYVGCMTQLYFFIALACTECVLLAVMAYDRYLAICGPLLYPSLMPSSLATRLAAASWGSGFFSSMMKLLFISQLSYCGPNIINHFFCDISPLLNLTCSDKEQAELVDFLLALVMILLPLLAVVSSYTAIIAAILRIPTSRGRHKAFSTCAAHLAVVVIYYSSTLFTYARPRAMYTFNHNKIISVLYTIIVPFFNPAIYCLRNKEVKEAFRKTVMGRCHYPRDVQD
Procedure, shortened: as §1

OR6Q1 (Homo sapiens) = target: T9, OR6Q1 (Homo sapiens) (UniProt Q8NGQ2)
T9 sequence (whole entry): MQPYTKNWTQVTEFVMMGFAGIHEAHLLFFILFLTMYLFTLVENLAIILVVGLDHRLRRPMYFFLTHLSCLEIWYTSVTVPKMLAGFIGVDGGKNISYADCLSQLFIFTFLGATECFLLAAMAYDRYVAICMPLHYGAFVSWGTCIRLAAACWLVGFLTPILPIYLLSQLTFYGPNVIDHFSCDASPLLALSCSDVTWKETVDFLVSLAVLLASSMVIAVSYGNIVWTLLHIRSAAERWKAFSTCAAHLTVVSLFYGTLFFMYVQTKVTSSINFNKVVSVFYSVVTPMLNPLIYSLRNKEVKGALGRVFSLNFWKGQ
Procedure, shortened: as §1

OR6S1 (Homo sapiens) = target: T10, OR6S1 (Homo sapiens) (UniProt Q8NH40)
T10 sequence (whole entry): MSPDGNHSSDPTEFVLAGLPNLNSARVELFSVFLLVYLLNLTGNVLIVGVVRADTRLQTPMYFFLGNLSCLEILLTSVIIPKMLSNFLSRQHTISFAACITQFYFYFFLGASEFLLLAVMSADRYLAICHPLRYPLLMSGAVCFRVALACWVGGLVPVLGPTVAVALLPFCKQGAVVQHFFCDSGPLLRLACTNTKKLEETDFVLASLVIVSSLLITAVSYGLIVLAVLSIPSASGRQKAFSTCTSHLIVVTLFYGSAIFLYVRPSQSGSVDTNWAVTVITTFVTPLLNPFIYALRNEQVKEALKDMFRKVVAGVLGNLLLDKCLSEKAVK
Procedure, shortened: as §1

OR6S1 T42I V156I = tested on: T11, OR6S1 T42I V156I
T11 sequence (whole entry): T10 sequence (whole entry) with T42I, V156I
Procedure, shortened: as §1

OR6T1 (Homo sapiens) = target: T12, OR6T1 (Homo sapiens) (UniProt Q8NGN1)
T12 sequence (whole entry): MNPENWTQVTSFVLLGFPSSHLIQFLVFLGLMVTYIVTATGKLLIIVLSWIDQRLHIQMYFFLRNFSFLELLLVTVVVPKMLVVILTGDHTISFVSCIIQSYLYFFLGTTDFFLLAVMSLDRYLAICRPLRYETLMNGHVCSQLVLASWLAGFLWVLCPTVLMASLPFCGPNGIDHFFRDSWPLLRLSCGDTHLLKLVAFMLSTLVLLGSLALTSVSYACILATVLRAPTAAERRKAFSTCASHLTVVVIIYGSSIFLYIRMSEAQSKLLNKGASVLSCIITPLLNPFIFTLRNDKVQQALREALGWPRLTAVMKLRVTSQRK
Procedure, shortened: as §1

OR6T1 N2D = tested on: T13, OR6T1 N2D
T13 sequence (whole entry): T12 sequence (whole entry) with N2D
Procedure, shortened: as §1

OR6V1 (Homo sapiens) = target: T14, OR6V1 (Homo sapiens) (UniProt Q8N148)
T14 sequence (whole entry): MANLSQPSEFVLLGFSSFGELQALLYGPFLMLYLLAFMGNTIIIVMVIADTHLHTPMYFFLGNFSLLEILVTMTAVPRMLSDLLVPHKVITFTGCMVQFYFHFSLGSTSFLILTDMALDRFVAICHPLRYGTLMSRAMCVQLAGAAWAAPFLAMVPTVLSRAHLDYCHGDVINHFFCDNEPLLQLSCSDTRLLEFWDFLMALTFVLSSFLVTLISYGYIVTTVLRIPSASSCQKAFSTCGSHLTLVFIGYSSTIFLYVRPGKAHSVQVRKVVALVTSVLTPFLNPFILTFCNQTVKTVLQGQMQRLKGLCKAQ
Procedure, shortened: as §1

OR6X1 (Homo sapiens) = target: T15, OR6X1 (Homo sapiens) (UniProt Q8NH79)
T15 sequence (whole entry): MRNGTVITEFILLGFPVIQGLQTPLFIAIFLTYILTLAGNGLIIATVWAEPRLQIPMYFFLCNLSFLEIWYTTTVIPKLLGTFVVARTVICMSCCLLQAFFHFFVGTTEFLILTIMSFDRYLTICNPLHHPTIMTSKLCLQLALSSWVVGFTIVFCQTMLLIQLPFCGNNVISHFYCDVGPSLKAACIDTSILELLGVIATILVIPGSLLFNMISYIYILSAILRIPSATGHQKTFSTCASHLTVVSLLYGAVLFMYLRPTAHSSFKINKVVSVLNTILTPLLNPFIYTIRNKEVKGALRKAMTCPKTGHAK
Procedure, shortened: as §1

OR6Y1 (Homo sapiens) = target: T16, OR6Y1 (Homo sapiens) (UniProt Q8NGX8)
T16 sequence (whole entry): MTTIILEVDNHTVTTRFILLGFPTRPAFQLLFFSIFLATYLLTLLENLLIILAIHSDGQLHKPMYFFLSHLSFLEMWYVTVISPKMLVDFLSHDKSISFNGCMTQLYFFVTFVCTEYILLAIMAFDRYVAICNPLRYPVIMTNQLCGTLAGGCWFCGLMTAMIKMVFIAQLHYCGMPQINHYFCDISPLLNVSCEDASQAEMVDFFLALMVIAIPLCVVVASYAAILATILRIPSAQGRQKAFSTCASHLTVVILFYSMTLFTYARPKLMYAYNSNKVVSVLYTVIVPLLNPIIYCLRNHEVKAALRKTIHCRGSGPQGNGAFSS
Procedure, shortened: as §1

OR7A10 (Homo sapiens) = target: T17, OR7A10 (Homo sapiens) (UniProt O76100)
T17 sequence (whole entry): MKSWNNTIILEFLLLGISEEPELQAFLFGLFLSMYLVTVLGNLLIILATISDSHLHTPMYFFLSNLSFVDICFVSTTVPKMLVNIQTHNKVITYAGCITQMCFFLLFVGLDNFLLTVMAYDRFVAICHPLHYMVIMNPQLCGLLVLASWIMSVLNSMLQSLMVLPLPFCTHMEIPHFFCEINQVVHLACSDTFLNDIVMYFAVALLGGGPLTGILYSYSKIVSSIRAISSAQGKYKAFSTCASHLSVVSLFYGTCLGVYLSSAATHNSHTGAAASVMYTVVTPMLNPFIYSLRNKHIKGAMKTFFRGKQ
Procedure, shortened: as §1

OR7A17 (Homo sapiens) = target: T18, OR7A17 (Homo sapiens) (UniProt O14581)
T18 sequence (whole entry): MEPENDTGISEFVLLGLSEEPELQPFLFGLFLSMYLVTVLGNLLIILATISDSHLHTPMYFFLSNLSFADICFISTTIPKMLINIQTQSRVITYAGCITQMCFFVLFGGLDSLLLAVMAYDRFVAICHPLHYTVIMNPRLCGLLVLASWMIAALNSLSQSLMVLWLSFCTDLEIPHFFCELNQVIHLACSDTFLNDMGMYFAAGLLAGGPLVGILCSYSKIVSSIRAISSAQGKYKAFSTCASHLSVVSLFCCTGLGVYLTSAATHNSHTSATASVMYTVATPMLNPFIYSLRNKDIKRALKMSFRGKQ
Procedure, shortened: as §1

OR7A5 (Homo sapiens) = target: T19, OR7A5 (Homo sapiens) (UniProt Q15622)
T19 sequence (whole entry): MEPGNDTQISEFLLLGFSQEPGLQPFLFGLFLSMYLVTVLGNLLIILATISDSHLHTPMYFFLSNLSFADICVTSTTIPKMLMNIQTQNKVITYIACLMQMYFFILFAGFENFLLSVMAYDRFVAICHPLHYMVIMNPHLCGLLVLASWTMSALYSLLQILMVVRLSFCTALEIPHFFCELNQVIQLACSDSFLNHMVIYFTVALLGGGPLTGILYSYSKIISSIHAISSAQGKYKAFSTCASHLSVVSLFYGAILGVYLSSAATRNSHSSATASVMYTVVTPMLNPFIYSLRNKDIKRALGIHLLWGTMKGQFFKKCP
Procedure, shortened: as §1

OR6K3 (Homo sapiens) = target: T20, OR6K3 (Homo sapiens) (UniProt Q8NGY3)
T20 sequence (whole entry): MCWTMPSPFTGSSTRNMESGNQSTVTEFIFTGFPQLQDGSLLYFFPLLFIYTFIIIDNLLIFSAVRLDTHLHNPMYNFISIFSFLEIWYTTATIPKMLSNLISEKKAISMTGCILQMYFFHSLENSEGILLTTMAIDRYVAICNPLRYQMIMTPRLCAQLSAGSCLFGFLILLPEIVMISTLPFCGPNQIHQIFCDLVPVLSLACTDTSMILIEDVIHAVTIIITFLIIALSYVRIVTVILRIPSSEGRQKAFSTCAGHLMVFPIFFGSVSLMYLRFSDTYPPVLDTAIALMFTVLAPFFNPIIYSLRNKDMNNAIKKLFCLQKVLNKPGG
Procedure, shortened: as §1

Measured: odorant receptor agonist call

CCCC(S)CCOC(C)=O (centres undefined)
not listed: OR6K3 (Homo sapiens)
inactive: all other assays above

CCC(S)C(C)CO (centres undefined)
not listed: OR6K3 | OR6M1 R224C | OR6M1 T276K | OR6S1 T42I V156I | OR6T1 N2D
inactive: all other assays above

Source: the M2OR odorant receptor database
